Data from ChEMBL document CHEMBL1165965, “Synthesis and structure-activity relationships of 1,2,3,4-tetrahydropyrido[2,3-b]pyrazines as potent and selective inhibitors of the anaplastic lymphoma kinase” (Bioorg Med Chem, 2010).

Columns and labels:
[1] = target: Serine/threonine-protein kinase pim-3 (Homo sapiens) (UniProt Q86V86); assay: Inhibition of PIM3 at 1 uM
[2] = target: Cyclin-dependent kinase 16 (Homo sapiens) (UniProt Q00536); assay: Inhibition of PCTK1 at 1 uM
[3] = target: Tyrosine-protein kinase Fer (Homo sapiens) (UniProt P16591); assay: Inhibition of FER at 1 uM
Sequence of Tyrosine-protein kinase Fer (Homo sapiens) (P16591 whole entry, looked up): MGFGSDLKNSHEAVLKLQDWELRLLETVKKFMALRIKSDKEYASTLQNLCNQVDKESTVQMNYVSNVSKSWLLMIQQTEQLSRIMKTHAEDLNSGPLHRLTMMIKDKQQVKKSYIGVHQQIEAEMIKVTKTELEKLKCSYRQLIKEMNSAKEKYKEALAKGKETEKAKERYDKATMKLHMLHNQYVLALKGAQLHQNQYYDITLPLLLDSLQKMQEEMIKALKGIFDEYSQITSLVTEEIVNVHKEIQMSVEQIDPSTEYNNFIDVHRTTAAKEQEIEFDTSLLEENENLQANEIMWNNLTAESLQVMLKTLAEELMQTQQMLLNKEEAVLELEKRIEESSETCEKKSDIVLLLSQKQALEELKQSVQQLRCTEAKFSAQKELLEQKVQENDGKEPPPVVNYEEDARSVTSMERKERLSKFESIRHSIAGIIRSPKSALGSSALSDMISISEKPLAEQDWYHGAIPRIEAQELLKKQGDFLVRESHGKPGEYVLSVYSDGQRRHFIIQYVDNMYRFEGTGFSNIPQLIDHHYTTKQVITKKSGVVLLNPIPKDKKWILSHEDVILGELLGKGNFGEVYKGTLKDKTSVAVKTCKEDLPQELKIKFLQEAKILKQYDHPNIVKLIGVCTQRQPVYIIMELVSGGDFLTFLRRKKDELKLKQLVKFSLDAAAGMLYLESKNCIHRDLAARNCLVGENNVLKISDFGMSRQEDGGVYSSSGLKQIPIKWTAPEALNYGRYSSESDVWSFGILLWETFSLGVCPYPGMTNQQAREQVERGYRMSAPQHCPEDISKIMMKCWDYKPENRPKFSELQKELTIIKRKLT
In short: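 Single-concentration screen using Ambit Bioscience KINOMEscan technology across a panel of 250–400 kinases. Per-kinase inhibition from this screen was summarized as S(90), the fraction of kinases inhibited by more than 90%.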

[4] = test system: Phosphatidylinositol 4,5-bisphosphate 3-kinase catalytic subunit alpha isoform (Homo sapiens), P42336 [H1047Y]; assay: Inhibition of PIK3CA H1047Y mutant at 1 uM
Sequence of Phosphatidylinositol 4,5-bisphosphate 3-kinase catalytic subunit alpha isoform (Homo sapiens), P42336 [H1047Y] (P42336 whole entry H1047Y, canonical isoform): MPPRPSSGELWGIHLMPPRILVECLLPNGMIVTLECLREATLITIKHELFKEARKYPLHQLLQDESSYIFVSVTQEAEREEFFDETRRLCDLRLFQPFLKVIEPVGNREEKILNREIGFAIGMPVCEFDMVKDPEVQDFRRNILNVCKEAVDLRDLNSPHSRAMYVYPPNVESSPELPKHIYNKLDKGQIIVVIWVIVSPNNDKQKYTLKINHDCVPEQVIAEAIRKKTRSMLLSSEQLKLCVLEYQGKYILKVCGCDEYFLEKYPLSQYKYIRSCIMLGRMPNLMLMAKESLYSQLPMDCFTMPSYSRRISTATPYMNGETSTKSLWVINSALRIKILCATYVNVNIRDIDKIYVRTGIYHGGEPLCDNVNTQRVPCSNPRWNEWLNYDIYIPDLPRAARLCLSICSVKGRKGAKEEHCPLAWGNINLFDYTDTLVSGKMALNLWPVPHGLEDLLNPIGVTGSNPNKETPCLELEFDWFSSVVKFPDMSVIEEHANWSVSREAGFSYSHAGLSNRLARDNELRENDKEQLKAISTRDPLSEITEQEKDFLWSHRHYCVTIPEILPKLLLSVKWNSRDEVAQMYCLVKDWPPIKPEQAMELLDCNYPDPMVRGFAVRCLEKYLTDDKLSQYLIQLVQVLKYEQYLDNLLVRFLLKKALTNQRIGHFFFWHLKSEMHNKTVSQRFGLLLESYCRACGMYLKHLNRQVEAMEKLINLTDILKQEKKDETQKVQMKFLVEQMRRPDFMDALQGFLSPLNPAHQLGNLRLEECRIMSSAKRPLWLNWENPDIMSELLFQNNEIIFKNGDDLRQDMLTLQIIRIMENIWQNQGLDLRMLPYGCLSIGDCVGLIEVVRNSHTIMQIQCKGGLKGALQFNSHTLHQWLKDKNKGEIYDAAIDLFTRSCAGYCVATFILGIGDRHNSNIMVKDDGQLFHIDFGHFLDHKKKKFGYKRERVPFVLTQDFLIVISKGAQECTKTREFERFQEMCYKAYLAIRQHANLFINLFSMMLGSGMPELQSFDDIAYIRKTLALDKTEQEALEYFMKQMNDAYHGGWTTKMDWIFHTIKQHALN

[5] = target: Serine/threonine-protein kinase PAK 2 (Homo sapiens) (UniProt Q13177); assay: Inhibition of PAK2 at 1 uM
Sequence of Serine/threonine-protein kinase PAK 2 (Homo sapiens) (Q13177 whole entry): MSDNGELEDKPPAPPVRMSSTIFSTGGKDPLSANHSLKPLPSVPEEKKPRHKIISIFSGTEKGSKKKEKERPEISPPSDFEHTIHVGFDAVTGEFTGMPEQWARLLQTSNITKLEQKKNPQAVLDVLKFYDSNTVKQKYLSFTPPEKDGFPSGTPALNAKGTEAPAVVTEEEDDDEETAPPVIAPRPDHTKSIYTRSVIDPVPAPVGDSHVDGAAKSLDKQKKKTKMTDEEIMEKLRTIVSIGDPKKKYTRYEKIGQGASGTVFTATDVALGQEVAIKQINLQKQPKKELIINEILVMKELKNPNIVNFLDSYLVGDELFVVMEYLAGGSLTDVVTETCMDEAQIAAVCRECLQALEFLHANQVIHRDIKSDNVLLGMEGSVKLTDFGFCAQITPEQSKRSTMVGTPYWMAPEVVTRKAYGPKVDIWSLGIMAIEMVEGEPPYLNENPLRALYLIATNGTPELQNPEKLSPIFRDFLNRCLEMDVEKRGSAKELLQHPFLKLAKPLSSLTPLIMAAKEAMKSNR

[6] = target: T1, Membrane-associated tyrosine- and threonine-specific cdc2-inhibitory kinase (Homo sapiens) (UniProt Q99640); assay: Inhibition of PKMYT1 at 1 uM
T1 sequence (whole entry): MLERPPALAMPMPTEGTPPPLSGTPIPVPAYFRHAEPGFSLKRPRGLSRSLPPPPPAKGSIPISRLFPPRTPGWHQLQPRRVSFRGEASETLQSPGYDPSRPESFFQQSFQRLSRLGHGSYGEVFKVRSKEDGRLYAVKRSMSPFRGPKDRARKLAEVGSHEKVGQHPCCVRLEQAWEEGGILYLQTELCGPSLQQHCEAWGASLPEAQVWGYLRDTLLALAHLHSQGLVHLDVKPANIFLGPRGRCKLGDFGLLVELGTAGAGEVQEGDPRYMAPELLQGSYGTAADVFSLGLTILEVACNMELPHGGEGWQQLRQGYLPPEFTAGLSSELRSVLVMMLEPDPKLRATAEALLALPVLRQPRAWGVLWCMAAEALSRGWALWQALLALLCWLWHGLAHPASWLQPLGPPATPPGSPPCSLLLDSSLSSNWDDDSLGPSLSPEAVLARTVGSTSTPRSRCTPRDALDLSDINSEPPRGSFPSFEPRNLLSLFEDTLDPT

[7] = target: T2, Mitogen-activated protein kinase kinase kinase 5 (Homo sapiens) (UniProt Q99683); assay: Inhibition of ASK1 at 1 uM
T2 sequence (whole entry): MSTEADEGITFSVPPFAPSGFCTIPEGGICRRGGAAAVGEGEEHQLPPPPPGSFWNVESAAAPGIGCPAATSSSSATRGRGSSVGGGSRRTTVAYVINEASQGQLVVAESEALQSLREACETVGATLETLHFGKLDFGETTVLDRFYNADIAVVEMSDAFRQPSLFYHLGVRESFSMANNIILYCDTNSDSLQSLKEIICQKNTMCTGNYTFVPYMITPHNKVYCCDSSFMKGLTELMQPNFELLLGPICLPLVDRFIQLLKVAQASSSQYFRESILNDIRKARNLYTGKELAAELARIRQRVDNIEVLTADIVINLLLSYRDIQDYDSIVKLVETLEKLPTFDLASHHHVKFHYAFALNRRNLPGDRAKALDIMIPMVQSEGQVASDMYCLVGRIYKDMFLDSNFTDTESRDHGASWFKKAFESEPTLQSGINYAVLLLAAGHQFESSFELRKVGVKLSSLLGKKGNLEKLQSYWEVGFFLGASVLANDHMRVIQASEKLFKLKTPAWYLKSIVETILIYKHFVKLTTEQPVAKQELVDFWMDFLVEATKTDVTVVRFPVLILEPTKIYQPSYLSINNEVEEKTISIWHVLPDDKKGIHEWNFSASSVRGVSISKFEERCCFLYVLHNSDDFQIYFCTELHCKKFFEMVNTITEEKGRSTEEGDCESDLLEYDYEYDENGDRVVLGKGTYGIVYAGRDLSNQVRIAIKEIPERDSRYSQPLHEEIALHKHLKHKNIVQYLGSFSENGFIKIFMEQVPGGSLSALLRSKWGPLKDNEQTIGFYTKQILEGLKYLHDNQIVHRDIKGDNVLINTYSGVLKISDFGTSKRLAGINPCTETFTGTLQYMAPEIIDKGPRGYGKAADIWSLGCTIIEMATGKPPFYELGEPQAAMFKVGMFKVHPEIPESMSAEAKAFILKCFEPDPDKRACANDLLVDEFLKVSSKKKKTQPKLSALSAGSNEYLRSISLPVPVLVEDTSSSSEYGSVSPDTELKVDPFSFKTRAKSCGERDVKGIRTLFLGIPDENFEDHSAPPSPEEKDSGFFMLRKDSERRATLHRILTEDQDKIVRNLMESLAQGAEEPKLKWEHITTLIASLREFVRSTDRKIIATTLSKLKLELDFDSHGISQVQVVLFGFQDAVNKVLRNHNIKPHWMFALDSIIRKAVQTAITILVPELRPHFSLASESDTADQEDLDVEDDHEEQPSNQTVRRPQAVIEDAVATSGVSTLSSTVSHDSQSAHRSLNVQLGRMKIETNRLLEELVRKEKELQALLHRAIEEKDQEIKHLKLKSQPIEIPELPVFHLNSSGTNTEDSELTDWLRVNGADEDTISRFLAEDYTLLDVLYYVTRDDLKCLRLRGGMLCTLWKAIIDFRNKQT
In short: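 Ambit KINOMEscan screen at a single concentration across a 250–400 kinase panel, recorded as percent inhibition. Selectivity was expressed as S(90), the fraction of kinases inhibited >90%.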

[8] = target: Bone morphogenetic protein receptor type-1B (Homo sapiens) (UniProt O00238); assay: Inhibition of BMPR1B at 1 uM
Sequence of Bone morphogenetic protein receptor type-1B (Homo sapiens) (O00238 whole entry): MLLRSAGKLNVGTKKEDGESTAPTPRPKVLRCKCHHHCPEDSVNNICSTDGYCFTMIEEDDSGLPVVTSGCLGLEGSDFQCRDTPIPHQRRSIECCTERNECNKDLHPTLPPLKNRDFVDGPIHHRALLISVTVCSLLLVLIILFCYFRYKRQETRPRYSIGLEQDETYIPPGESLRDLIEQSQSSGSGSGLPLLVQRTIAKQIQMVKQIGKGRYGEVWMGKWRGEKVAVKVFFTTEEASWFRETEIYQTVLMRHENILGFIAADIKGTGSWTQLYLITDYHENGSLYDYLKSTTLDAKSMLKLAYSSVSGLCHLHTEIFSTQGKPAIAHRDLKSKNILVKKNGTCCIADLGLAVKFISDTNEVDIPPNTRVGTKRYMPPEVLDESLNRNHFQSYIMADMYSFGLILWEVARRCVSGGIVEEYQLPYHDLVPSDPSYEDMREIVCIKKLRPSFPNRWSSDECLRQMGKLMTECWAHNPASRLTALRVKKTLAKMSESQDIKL

[9] = target: T3, TGF-beta receptor type-1 (Homo sapiens) (UniProt P36897); assay: Inhibition of TGFBR1 at 1 uM
T3 sequence (whole entry): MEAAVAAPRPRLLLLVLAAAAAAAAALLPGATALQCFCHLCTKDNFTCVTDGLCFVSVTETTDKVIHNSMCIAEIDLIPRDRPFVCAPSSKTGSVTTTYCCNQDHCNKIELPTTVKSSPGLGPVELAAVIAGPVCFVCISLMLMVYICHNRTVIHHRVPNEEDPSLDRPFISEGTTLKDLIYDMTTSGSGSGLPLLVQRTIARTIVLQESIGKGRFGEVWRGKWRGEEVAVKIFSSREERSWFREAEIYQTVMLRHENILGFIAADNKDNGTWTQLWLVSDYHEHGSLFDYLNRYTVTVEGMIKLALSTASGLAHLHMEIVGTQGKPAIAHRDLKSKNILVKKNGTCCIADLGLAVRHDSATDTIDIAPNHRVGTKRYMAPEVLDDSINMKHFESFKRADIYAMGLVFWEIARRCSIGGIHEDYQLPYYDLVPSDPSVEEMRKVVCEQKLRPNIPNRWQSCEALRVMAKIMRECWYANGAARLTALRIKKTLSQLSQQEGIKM

[10] = target: Ribosomal protein S6 kinase alpha-2 (Homo sapiens) (UniProt Q15349); assay: Inhibition of RPS6KA2 C-terminal domain2 at 1 uM
Sequence of Ribosomal protein S6 kinase alpha-2 (Homo sapiens) (Q15349 whole entry, the tested form may be a part): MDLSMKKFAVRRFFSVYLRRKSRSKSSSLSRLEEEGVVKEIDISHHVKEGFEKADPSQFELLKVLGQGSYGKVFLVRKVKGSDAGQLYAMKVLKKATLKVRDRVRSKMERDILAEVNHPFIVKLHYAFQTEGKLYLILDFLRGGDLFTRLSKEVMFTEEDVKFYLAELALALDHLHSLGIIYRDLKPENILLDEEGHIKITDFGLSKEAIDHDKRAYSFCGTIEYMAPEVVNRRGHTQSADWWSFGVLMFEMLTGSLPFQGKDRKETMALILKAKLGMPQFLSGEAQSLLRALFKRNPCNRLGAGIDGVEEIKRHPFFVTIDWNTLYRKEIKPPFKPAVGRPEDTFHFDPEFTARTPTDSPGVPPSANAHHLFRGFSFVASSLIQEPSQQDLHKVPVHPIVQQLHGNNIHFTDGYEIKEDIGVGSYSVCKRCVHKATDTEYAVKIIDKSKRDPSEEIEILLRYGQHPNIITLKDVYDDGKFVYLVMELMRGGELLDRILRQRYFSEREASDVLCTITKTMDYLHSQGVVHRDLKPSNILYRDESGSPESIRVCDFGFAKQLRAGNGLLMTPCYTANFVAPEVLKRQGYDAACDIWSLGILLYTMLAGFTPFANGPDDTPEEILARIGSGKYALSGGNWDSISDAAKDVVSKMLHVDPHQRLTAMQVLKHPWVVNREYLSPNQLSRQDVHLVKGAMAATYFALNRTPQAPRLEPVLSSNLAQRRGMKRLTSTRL

Sequence of Cyclin-dependent kinase 16 (Homo sapiens) (Q00536 whole entry): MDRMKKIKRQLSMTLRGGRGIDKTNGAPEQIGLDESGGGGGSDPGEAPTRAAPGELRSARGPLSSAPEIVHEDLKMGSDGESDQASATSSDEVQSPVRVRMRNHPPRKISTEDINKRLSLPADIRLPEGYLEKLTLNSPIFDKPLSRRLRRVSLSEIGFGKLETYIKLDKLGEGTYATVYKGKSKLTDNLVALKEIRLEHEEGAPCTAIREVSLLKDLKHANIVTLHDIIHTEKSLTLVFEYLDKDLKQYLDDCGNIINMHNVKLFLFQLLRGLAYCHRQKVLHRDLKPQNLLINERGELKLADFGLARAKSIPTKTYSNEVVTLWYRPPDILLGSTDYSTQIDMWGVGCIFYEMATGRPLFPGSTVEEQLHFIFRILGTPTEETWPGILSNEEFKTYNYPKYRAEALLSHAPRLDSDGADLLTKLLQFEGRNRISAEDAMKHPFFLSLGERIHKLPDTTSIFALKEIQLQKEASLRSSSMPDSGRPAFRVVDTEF

| inhibition [1] [%] | inhibition [2] [%] | inhibition [3] [%] | inhibition [4] [%] | inhibition [5] [%] | inhibition [6] [%] | inhibition [7] [%] | inhibition [8] [%] | inhibition [9] [%] | inhibition [10] [%] | Compound |
| --- | --- | --- | --- | --- | --- | --- | --- | --- | --- | --- |
| < 50 | < 50 | < 50 | < 50 | < 50 | < 50 | < 50 | < 50 | < 50 | < 50 | CC(=O)N1CCN(c2cc(-c3cnc4c(c3)N(Cc3cc(Cl)ccc3C(F)(F)F)CCN4)ccn2)CC1 |
| 79.2 | < 50 | < 50 | – | < 50 | < 50 | < 50 | – | < 50 | < 50 | O=C(O)c1ccc(-c2cnc3c(c2)N(Cc2cc(Cl)ccc2C(F)(F)F)CCN3)cc1 |
| < 50 | < 50 | < 50 | – | < 50 | < 50 | < 50 | – | < 50 | < 50 | O=C(c1ccc(-c2cnc3c(c2)N(Cc2cc(Cl)ccc2C(F)(F)F)CCN3)cc1)N1CCCCC1 |
| < 50 | < 50 | < 50 | < 50 | < 50 | < 50 | < 50 | < 50 | < 50 | < 50 | CN1CCN(c2ccc(-c3cnc4c(c3)N(Cc3cc(Cl)ccc3C(F)(F)F)CCN4)cn2)CC1 |
| < 50 | < 50 | < 50 | < 50 | < 50 | < 50 | < 50 | < 50 | < 50 | < 50 | CN1CCN(c2ccc(-c3cnc4c(c3)N(Cc3cc(F)ccc3F)CCN4)cn2)CC1 |
| < 50 | < 50 | < 50 | < 50 | < 50 | < 50 | < 50 | < 50 | < 50 | < 50 | CN1CCN(c2ccc(-c3cnc4c(c3)N(Cc3cc(Cl)ccc3Cl)CCN4)cn2)CC1 |
| < 50 | < 50 | < 50 | – | < 50 | < 50 | < 50 | – | < 50 | < 50 | COC1CCN(C(=O)c2ccc(-c3cnc4c(c3)N(Cc3cc(Cl)ccc3C(F)(F)F)CCN4)cc2)CC1 |
| < 50 | < 50 | < 50 | < 50 | < 50 | < 50 | < 50 | < 50 | < 50 | < 50 | CN1CCN(c2ccc(-c3cnc4c(c3)N(Cc3c(F)ccc(F)c3Cl)CCN4)cn2)CC1 |
| < 50 | < 50 | 97 | < 50 | < 50 | < 50 | < 50 | < 50 | < 50 | < 50 | FC(F)(F)c1ccc(Cl)cc1CN1CCNc2ncc(-c3ccnc(N4CCNCC4)c3)cc21 |
| < 50 | < 50 | < 50 | – | < 50 | < 50 | < 50 | – | < 50 | < 50 | O=C(c1ccc(-c2cnc3c(c2)N(Cc2cc(Cl)ccc2C(F)(F)F)CCN3)cc1)N1CCC(N2CCCC2)CC1 |
